Data on three compounds can be found in ChEMBL document CHEMBL5096231, “Covalently Conjugated NOD2/TLR7 Agonists Are Potent and Versatile Immune Potentiators” (J Med Chem, 2022).

One data set deals with PBMC. Kind of data set: Immunostimulatory activity in human PBMC cells assessed as increase in IL-8 production at 1 uM incubated for 18 hrs by flow cytometry analysis. It is filed as functional, cell-based. The method in brief:
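PBMCs at 1 × 10^6 cells/mL treated with compound (1 μM), LPS (1 μg/mL) or 0.1% DMSO vehicle; cell-free supernatants collected after 18 h at 37 °C, 5% CO2. Cytokines quantified by human inflammatory cytokine bead array on flow cytometry with recombinant standard curves. Four independent experiments, mean ± SEM.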
For orientation: Flow cytometry measures light scatter and fluorescence of single cells or particles in a stream.

Data set [1] can be described thus: Induction of activation of human CD56+ CD3- NK cells co-cultured with human PBMC cells assessed as increase in CD69 expression at 1 uM incubated for 24 hrs by flow cytometry analysis (reference value: 2.7%). It is filed as functional, Natural killer cell.
Data set [2] can be described thus: Induction of activation of human CD56+ CD3- NK cells co-cultured with human PBMC cells assessed as increase in CD107a expression at 1 uM incubated for 24 hrs by flow cytometry analysis (reference value: 1.5%). It is filed as functional, Natural killer cell.
The nature of data set [3]: Induction of activation of human CD56+ CD3- NK cells co-cultured with human PBMC cells assessed as increase in IFN-gamma expression at 1 uM incubated for 24 hrs by flow cytometry analysis (reference value: 0.04%). The data set is classed as functional, Natural killer cell.
The nature of data set [4]: Induction of mouse ovalbumin specific CD4+ T cell activation assessed as increase in CD25 expression at 1 uM preincubated for 18 hrs with mouse BDMC cells in presence of ovalbumin followed by washout and further coincubated with CD4+ T cells and measured after 72 hrs by flow cytometry analysis (reference value: 10.9%). It is filed as functional, CD4+ve Th. The method in brief: (§1)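 C57BL/6 BMDCs (GM-CSF 7 days, >90% CD11c+) pulsed 18 h with 1 μM compound, LPS 1 μg/mL or 0.1% DMSO plus OVA 50 μg/mL, washed. 1 × 10^4 BMDCs cocultured 72 h with 5 × 10^4 CFSE-labelled OT-II CD4+ or OT-I CD8+ T cells. Flow: live Thy1.2+ CD4+ or CD8+ cells scored as CD25+ CFSElow. Duplicates of two experiments.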

Data set [5] can be described thus: Induction of mouse ovalbumin specific CD8-positive T cell activation assessed as increase in CD25 expression at 1 uM preincubated for 18 hrs with mouse BDMC cells in presence of ovalbumin followed by washout and further coincubated […] and measured after 72 hrs by flow cytometry analysis (reference value: 12.6%). The data set is classed as functional. The gist of the method:
as §1

A short description of data set [6]: Cytotoxicity against HEK-Blue hNOD2 cells assessed as reduction in metabolic activity at 10 uM incubated for 18 hrs by MTS assay. It is filed as toxicity, cell-based. The conditions noted are these: human, hek-blue hnod2, 18 h. The gist of the method: (§2)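 Cells (HEK-Blue NOD2, RAW-Blue or freshly isolated human PBMCs) seeded in duplicate and exposed to 10 μM compound or 0.1% DMSO vehicle for 18 h at 37 °C, 5% CO2. Metabolic activity then measured by CellTiter 96 AQueous One (MTS) assay.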
Background: Tetrazolium assays rely on reduction of a dye to a coloured formazan, in cell work by metabolically active cells.

The nature of data set [7]: Cytotoxicity against mouse RAW-Blue cells assessed as reduction in metabolic activity at 10 uM incubated for 18 hrs by MTS assay. It is filed as toxicity, cell-based. The method in brief:
as §2

The nature of data set [8]: Cytotoxicity against human PBMC cells assessed as reduction in metabolic activity at 10 uM incubated for 18 hrs by MTS assay. The data set is classed as toxicity, cell-based. The method in brief: as §2
The subject of a further data set is RAW-Blue. Kind of data set: Activation of NF-kappaB transcriptional activity in mouse RAW-Blue cells expressing NOD2 and TLR7 at 1 uM incubated for 18 hrs by quanti-blue/SEAP-based spectrophotometry analysis. The data set is classed as cell-based. The conditions noted are these: filed as activator. The method in brief:
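RAW-Blue cells pretreated 1 h with NOD2 antagonist SG84 (5 μM), TLR7 antagonist M5049 (1 μM), both, or neither, then given compound or 0.1% DMSO vehicle; 18 h at 37 °C, 5% CO2 in growth medium without Normocin/Zeocin. Supernatant mixed with QUANTI-Blue for 2 h at 37 °C, SEAP read at 630 nm. Activity relative to vehicle; three independent experiments, mean ± SEM.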

A further data set has as its system K562. Kind of data set: Cytotoxicity against human K562 cells cocultured with human PBMC cells assessed as inhibition of cell proliferation at 1 uM incubated with PBMC cells for 18 hrs followed by co-incubation with K562 cells for 4 hrs by SYTOX blue staining based flow cytometric analysis. The data set is classed as functional. The method in brief:
(§3)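 Human PBMCs (Ficoll-isolated, healthy donors) pretreated 18 h in duplicate with compound (1 nM–1 μM) or 0.1% DMSO. CFSE-labelled K562 or MEC1 target cells then added, effector:target 40:1, 4 h at 37 °C. Sytox blue staining, flow cytometry; CFSE+Sytox+ cells counted as dead. Expressed relative to vehicle; three independent experiments, mean ± SEM.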

In a further data set the test system is MEC1. Kind of data set: Cytotoxicity against human MEC1 cells cocultured with human PBMC cells assessed as inhibition of cell proliferation at 1 uM incubated with PBMC cells for 18 hrs followed by co-incubation with MEC-1 cells for 4 hrs by SYTOX blue staining based flow cytometric analysis. The data set is classed as functional. The gist of the method:
as §3

The test system of data set [9] is CD4+ve Th. Kind of data set: Induction of mouse ovalbumin specific CD4+ T cell activation assessed as increase in IL-6 expression at 1 uM preincubated for 18 hrs with mouse BDMC cells in presence of ovalbumin followed by washout and further coincubated with CD4+ T cells and measured after 72 hrs. It is filed as functional, cell-based. The method in brief: (§4)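 Supernatants taken after the 72 h coculture of washed BMDCs (18 h pretreatment with 1 μM compound, LPS 1 μg/mL or vehicle, plus OVA 50 μg/mL) with OT-II CD4+ or OT-I CD8+ T cells. Cytokines measured by mouse Th1/Th2/Th17 cytometric bead array. Duplicates of two independent experiments, mean ± SEM.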

Data set [10] concerns CD4+ve Th. Description: Induction of mouse ovalbumin specific CD4+ T cell activation assessed as increase in IL-17A expression at 1 uM preincubated for 18 hrs with mouse BDMC cells in presence of ovalbumin followed by washout and further coincubated with CD4+ T cells and measured after 72 hrs. The data set is classed as functional, cell-based. The gist of the method:
as §4

The subject of data set [11] is CD4+ve Th. Kind of data set: Induction of mouse ovalbumin specific CD4+ T cell activation assessed as increase in TNF expression at 1 uM preincubated for 18 hrs with mouse BDMC cells in presence of ovalbumin followed by washout and further coincubated with CD4+ T cells and measured after 72 hrs. It is filed as functional, cell-based. The method in brief:
as §4

The test system of data set [12] is CD4+ve Th. Kind of data set: Induction of mouse ovalbumin specific CD4+ T cell activation assessed as increase in IFN-gamma expression at 1 uM preincubated for 18 hrs with mouse BDMC cells in presence of ovalbumin followed by washout and further coincubated with CD4+ T cells and measured after 72 hrs. It is filed as functional, cell-based. The gist of the method:
as §4

In data set [13] the test system is CD8-positive T cell. Kind of data set: Induction of mouse ovalbumin specific CD8-positive T cell activation assessed as increase in IL-6 expression at 1 uM preincubated for 18 hrs with mouse BDMC cells in presence of ovalbumin followed by washout and further coincubated with CD4+ T cells and measured after 72 hrs. It is filed as functional, cell-based. The gist of the method:
as §4

The subject of data set [14] is CD8-positive T cell. Description: Induction of mouse ovalbumin specific CD8-positive T cell activation assessed as increase in IL-17A expression at 1 uM preincubated for 18 hrs with mouse BDMC cells in presence of ovalbumin followed by washout and further coincubated with CD4+ T cells and measured after 72 hrs. The data set is classed as functional, cell-based. The gist of the method:
as §4

Data set [15] has as its system CD8-positive T cell. Kind of data set: Induction of mouse ovalbumin specific CD8-positive T cell activation assessed as increase in TNF expression at 1 uM preincubated for 18 hrs with mouse BDMC cells in presence of ovalbumin followed by washout and further coincubated with CD4+ T cells and measured after 72 hrs. It is filed as functional, cell-based. The gist of the method:
as §4

Data set [16] relates to CD8-positive T cell. Kind of data set: Induction of mouse ovalbumin specific CD8-positive T cell activation assessed as increase in IFN-gamma expression at 1 uM preincubated for 18 hrs with mouse BDMC cells in presence of ovalbumin followed by washout and further coincubated […] and measured after 72 hrs. The data set is classed as functional, cell-based. The gist of the method: as §4

Calls of active or inactive are those of the source. The rule behind the calls is not given here.

Consider `CCOC(=O)CC[C@@H](NC(=O)[C@@H](NC(=O)CNC(=O)/C=C/c1ccc(O)c(OC)c1)C(C)C)C(=O)OCC`, for which the result in the data set on PBMC was Active. The Activity in data set [1] was 14%; in [2] it was 1.1%; in data set [3], 1.4%; in [4], 12.6%; in [5], 13.1%; in data set [6], “Non-Toxic”. In addition, the Activity entry in data set [7] and in data set [8] was “Non-Toxic” in each case.

As to `CCCCOc1nc(N)c2nc(O)n(Cc3ccc(C(=O)O)cc3)c2n1`, the Activity is reported as 3.3% in [1]; 1.7% in [2]; 0.05% in data set [3]; 25.8% in data set [4]; 17.6% in data set [5]; “Non-Toxic” in data set [6]. The Activity result in [7] and in data set [8] was “Non-Toxic” in each case.

Turning to `CCCCOc1nc(N)c2nc(O)n(Cc3ccc(C(=O)NCCCCCC(=O)Oc4ccc(/C=C/C(=O)NCC(=O)N[C@H](C(=O)N[C@H](CCC(=O)OCC)C(=O)OCC)C(C)C)cc4OC)cc3)c2n1`, the result in the data set on RAW-Blue, in the data set with K562, in the data set with MEC1, with CD4+ve Th [9], with CD4+ve Th [10] and with CD4+ve Th [11] was Active. In addition, the outcome in the data set on CD4+ve Th [12], with CD8-positive T cell [13], with CD8-positive T cell [14], in the data set with CD8-positive T cell [15] and in the data set on CD8-positive T cell [16] was Active. Also, the Activity in [1] is listed as 93%; in data set [2], 8.6%; in data set [3], 21%; in [4] it was 29.5%; in data set [5], 44.7%; in data set [6] it was “Non-Toxic”. In addition, the Activity result in data set [7] and in data set [8] was “Non-Toxic” throughout.
